Experimental findings from ChEMBL document CHEMBL1799953, “Backbone cyclic peptide inhibitors of protein kinase B (PKB/Akt)” (J Med Chem, 2011) are described below.

*1 amine or outer side, *2 acyl side, *3 side chain or, on linkers, in order; H or OH if unused. Where a SMILES comes first, the peptide text is derived from it. Bridges are numbered along the chain shown (N, C = ends). [ ]: non-standard residue; d: D form. N(6-aminohexyl)Gly = O=C(CN(CCCCCCN[*:3])[*:1])[*:2]; NGly(3-aminopropyl) = O=C(CN(CCCN[*:3])[*:1])[*:2]; Heptanedioyl = O=C(CCCCCC(=O)[*:2])[*:1]; Adipoyl = O=C(CCCCC(=O)[*:2])[*:1]; Glutaryl = O=C(CCCC(=O)[*:2])[*:1]; Gly(N-2-aminoethyl) = NCCNCC(=O)O; Suc = O=C(CCC(=O)[*:2])[*:1]; hLeu = CC(C)CC[C@H](N)C(=O)O; Nva = CCC[C@H](N)C(=O)O; Dap = NC[C@H](N)C(=O)O; CO = O=C([*:1])[*:2]; Nlys = NCCCCNCC(=O)O

In the first experiment the target is T1, RAC-alpha serine/threonine-protein kinase (Homo sapiens, UniProt P31749). In words: Inhibition of Akt using RPRTSSF peptide and [gamma32]ATP by cell-free radioactive assay. The gist of the method: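 Same reaction: HisΔPHPKBEEEFlag (0.005 units), 50 mM Hepes pH 7.4, 0.1 mM EGTA, 0.1% 2-mercaptoethanol, 10 mM magnesium acetate, 3 μM RPRTSSF, 10 μM [γ32P]ATP. Peptide stock concentration determined by UV spectrophotometry; reference peptide run in every assay.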
T1 sequence (P31749 whole entry): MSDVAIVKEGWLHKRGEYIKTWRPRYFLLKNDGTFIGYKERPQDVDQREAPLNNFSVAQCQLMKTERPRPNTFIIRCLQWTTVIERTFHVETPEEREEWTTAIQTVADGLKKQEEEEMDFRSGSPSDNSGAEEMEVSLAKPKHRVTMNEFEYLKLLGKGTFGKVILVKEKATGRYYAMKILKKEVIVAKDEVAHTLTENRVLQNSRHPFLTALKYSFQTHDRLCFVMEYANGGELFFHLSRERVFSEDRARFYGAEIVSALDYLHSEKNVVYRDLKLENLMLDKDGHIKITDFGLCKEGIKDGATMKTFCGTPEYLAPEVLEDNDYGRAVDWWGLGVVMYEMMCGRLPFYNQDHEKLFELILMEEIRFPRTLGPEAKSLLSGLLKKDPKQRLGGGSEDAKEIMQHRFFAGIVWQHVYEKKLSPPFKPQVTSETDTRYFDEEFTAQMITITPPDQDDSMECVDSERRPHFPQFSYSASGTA
Consider `CCC[C@@H]1NC(=O)[C@H](CCCN=C(N)N)NC(=O)CN(C(=O)[C@@H](N)CCCN=C(N)N)CCCCCCNC(=O)NCCCCN(CC(N)=O)C(=O)[C@H](CCC(C)C)NC(=O)[C@H](CN)NC(=O)[C@H](Cc2ccc(O)cc2)NC1=O` (H-R[N(6-aminohexyl)Gly]R[Nva]Y[Dap][hLeu][Nlys]-NH2; linker 2-8 via CO), for which the IC50 (commonly the midpoint of a concentration-inhibition curve) amounted to 280 nM. Turning to `CCC[C@@H]1NC(=O)[C@H](CCCNC(=N)N)NC(=O)CN(C(=O)[C@@H](N)CCCNC(=N)N)CCCNC(=O)NCCCCCCN(CC(N)=O)C(=O)[C@H](CCC(C)C)NC(=O)[C@H](CN)NC(=O)[C@H](Cc2ccc(O)cc2)NC1=O` (H-R[NGly(3-aminopropyl)]R[Nva]Y[Dap][hLeu][N(6-aminohexyl)Gly]-NH2; linker 2-8 via CO), the IC50 amounted to 320 nM.

For the molecule `CCC[C@@H]1NC(=O)[C@H](CCCN=C(N)N)NC(=O)CN(C(=O)[C@@H](N)CCCN=C(N)N)CCCNC(=O)NCCCN(CC(N)=O)C(=O)[C@H](CCC(C)C)NC(=O)[C@H](CN)NC(=O)[C@H](Cc2ccc(O)cc2)NC1=O` (H-R[NGly(3-aminopropyl)]R[Nva]Y[Dap][hLeu][NGly(3-aminopropyl)]-NH2; linker 2-8 via CO), the IC50 is 590 nM. Take `CCC[C@H](NC(=O)[C@H](CCCN=C(N)N)NC(=O)CN(CCCCN)C(=O)[C@@H](N)CCCN=C(N)N)C(=O)N[C@@H](Cc1ccc(O)cc1)C(=O)N[C@@H](CN)C(=O)N[C@@H](CCC(C)C)C(=O)N(CCN)CC(N)=O` (H-R[Nlys]R[Nva]Y[Dap][hLeu][Gly(N-2-aminoethyl)]-NH2): the IC50 came to 220 nM.

For `CCC[C@@H]1NC(=O)[C@H](CCCNC(=N)N)NC(=O)CN(C(=O)[C@@H](N)CCCNC(=N)N)CCCCNC(=O)NCCCCN(CC(N)=O)C(=O)[C@H](CCC(C)C)NC(=O)[C@H](CN)NC(=O)[C@H](Cc2ccc(O)cc2)NC1=O` (H-R[Nlys]R[Nva]Y[Dap][hLeu][Nlys]-NH2; linker 2-8 via CO), the IC50 was determined as 170 nM.

Another experiment has as its target T1, RAC-alpha serine/threonine-protein kinase. In words: Inhibition of Akt using RPRTSSF peptide and [gamma32]ATP at 5 uM by cell-free radioactive assay relative to control. Put shortly: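 Cell-free 32P kinase assay: HisΔPHPKBEEEFlag (0.005 units, one-step Ni-NTA partial purification), 50 mM Hepes pH 7.4, 0.1 mM EGTA, 0.1% 2-mercaptoethanol, 10 mM magnesium acetate, 3 μM RPRTSSF substrate, 10 μM [γ32P]ATP (1 μCi/well). Inhibitor at 5 μM. Activity loss expressed as percent of uninhibited reaction.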
In the case of `CCC[C@@H]1NC(=O)[C@H](CCCNC(=N)N)NC(=O)CN(C(=O)[C@@H](N)CCCNC(=N)N)CCCNC(=O)NCCCCCCN(CC(N)=O)C(=O)[C@H](CCC(C)C)NC(=O)[C@H](CN)NC(=O)[C@H](Cc2ccc(O)cc2)NC1=O` (H-R[NGly(3-aminopropyl)]R[Nva]Y[Dap][hLeu][N(6-aminohexyl)Gly]-NH2; linker 2-8 via CO), the inhibition – broadly, the share of the control response that was lost under treatment – was 100%.

For the molecule `CCC[C@@H]1NC(=O)[C@H](CCCNC(=N)N)NC(=O)CN(C(=O)[C@@H](N)CCCNC(=N)N)CCCCNC(=O)NCCCCN(CC(N)=O)C(=O)[C@H](CCC(C)C)NC(=O)[C@H](CN)NC(=O)[C@H](Cc2ccc(O)cc2)NC1=O` (H-R[Nlys]R[Nva]Y[Dap][hLeu][Nlys]-NH2; linker 2-8 via CO), the inhibition stood at 100%. On the same count and under the same terms, then `CCC[C@@H]1NC(=O)[C@H](CCCNC(=N)N)NC(=O)[C@@H]2CCCN2C(=O)[C@H](CCCNC(=N)N)NC(=O)CCCCC(=O)NCCCCCCN(CC(N)=O)C(=O)[C@H](CCC(C)C)NC(=O)[C@H](CN)NC(=O)[C@H](Cc2ccc(O)cc2)NC1=O` (RPR[Nva]Y[Dap][hLeu][N(6-aminohexyl)Gly]-NH2; linker N-8 via Adipoyl), with 30%; and `CCC[C@@H]1NC(=O)[C@H](CCCNC(=N)N)NC(=O)[C@@H]2CCCN2C(=O)[C@H](CCCNC(=N)N)NC(=O)CCCC(=O)NCCCCCCN(CC(N)=O)C(=O)[C@H](CCC(C)C)NC(=O)[C@H](CN)NC(=O)[C@H](Cc2ccc(O)cc2)NC1=O` (RPR[Nva]Y[Dap][hLeu][N(6-aminohexyl)Gly]-NH2; linker N-8 via Glutaryl), with 32%. `CCC[C@@H]1NC(=O)[C@H](CCCNC(=N)N)NC(=O)[C@@H]2CCCN2C(=O)[C@H](CCCNC(=N)N)NC(=O)CCCCCC(=O)NCCCCCCN(CC(N)=O)C(=O)[C@H](CCC(C)C)NC(=O)[C@H](CN)NC(=O)[C@H](Cc2ccc(O)cc2)NC1=O` (RPR[Nva]Y[Dap][hLeu][N(6-aminohexyl)Gly]-NH2; linker N-8 via Heptanedioyl): the inhibition came out at 30%.

With `CCC[C@@H]1NC(=O)[C@H](CCCNC(=N)N)NC(=O)[C@@H]2CCCN2C(=O)[C@H](CCCNC(=N)N)NC(=O)CCC(=O)NCCCCCCN(CC(N)=O)C(=O)[C@H](CCC(C)C)NC(=O)[C@H](CN)NC(=O)[C@H](Cc2ccc(O)cc2)NC1=O` (RPR[Nva]Y[Dap][hLeu][N(6-aminohexyl)Gly]-NH2; linker N-8 via Suc), the inhibition was 25%. Still for that read-out and setting: for `CCC[C@@H]1NC(=O)[C@H](CCCNC(=N)N)NC(=O)[C@@H]2CCCN2C(=O)[C@H](CCCNC(=N)N)NC(=O)CCCCC(=O)NCCCCN(CC(N)=O)C(=O)[C@H](CCC(C)C)NC(=O)[C@H](CN)NC(=O)[C@H](Cc2ccc(O)cc2)NC1=O` (RPR[Nva]Y[Dap][hLeu][Nlys]-NH2; linker N-8 via Adipoyl) the value was 18%; for `CCC[C@@H]1NC(=O)[C@H](CCCNC(=N)N)NC(=O)[C@@H]2CCCN2C(=O)[C@H](CCCNC(=N)N)NC(=O)CCCC(=O)NCCCCN(CC(N)=O)C(=O)[C@H](CCC(C)C)NC(=O)[C@H](CN)NC(=O)[C@H](Cc2ccc(O)cc2)NC1=O` (RPR[Nva]Y[Dap][hLeu][Nlys]-NH2; linker N-8 via Glutaryl), 14%; for `CCC[C@@H]1NC(=O)[C@H](CCCNC(=N)N)NC(=O)[C@@H]2CCCN2C(=O)[C@H](CCCNC(=N)N)NC(=O)CCCCCC(=O)NCCCCN(CC(N)=O)C(=O)[C@H](CCC(C)C)NC(=O)[C@H](CN)NC(=O)[C@H](Cc2ccc(O)cc2)NC1=O` (RPR[Nva]Y[Dap][hLeu][Nlys]-NH2; linker N-8 via Heptanedioyl), 16%. `CCC[C@@H]1NC(=O)[C@H](CCCNC(=N)N)NC(=O)[C@@H]2CCCN2C(=O)[C@H](CCCNC(=N)N)NC(=O)CCC(=O)NCCCCN(CC(N)=O)C(=O)[C@H](CCC(C)C)NC(=O)[C@H](CN)NC(=O)[C@H](Cc2ccc(O)cc2)NC1=O` (RPR[Nva]Y[Dap][hLeu][Nlys]-NH2; linker N-8 via Suc): the inhibition amounted to 13%.
